From ChEMBL document CHEMBL2046322, “Discovery of 1,3-Diaminobenzenes as Selective Inhibitors of Platelet Activation at the PAR1 Receptor” (ACS Med Chem Lett, 2012)
≈ marks a conversion by molar mass, not a printed value. Calls of active or inactive are those of the source. The calls are words filed in the database; no cut-off is given here.

Experiments:
[1] = molecular target: T1, Proteinase-activated receptor 1 (Homo sapiens) (UniProt P25116); details: 3 uM
T1 sequence (whole entry): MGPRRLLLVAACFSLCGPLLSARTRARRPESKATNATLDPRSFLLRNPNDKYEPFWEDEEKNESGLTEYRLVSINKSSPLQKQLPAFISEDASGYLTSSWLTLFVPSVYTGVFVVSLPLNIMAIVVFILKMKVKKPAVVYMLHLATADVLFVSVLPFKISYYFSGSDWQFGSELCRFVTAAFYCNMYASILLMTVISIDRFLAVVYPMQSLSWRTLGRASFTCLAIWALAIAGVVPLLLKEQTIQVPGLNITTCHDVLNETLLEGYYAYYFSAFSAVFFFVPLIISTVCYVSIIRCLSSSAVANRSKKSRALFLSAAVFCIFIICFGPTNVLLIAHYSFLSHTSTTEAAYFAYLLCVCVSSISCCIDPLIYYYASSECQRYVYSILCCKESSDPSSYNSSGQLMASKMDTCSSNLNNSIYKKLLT

Plasma [2] = test: Metabolic stability in mouse plasma assessed as compound remaining at 5 uM after 5 hrs; format: ADME, cell-free
Procedure, shortened: (§1)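 Compound incubated in human or mouse plasma; stability reported as percent remaining after 5 h.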

[3] = molecular target: T1, Proteinase-activated receptor 1 (Homo sapiens); details: 3 uM; remark: listed apart in the source
[4] = molecular target: T1, Proteinase-activated receptor 1 (Homo sapiens); details: Plasma, 3 uM
Plasma [5] = test: Metabolic stability in human plasma assessed as compound remaining at 5 uM after 5 hrs; format: ADME, cell-free
Procedure, shortened: as §1

[6] = molecular target: cGMP-inhibited 3',5'-cyclic phosphodiesterase 3A (Homo sapiens) (UniProt Q14432); test: Inhibition of PDE3A
Chain of cGMP-inhibited 3',5'-cyclic phosphodiesterase 3A (Homo sapiens) (Q14432 whole entry): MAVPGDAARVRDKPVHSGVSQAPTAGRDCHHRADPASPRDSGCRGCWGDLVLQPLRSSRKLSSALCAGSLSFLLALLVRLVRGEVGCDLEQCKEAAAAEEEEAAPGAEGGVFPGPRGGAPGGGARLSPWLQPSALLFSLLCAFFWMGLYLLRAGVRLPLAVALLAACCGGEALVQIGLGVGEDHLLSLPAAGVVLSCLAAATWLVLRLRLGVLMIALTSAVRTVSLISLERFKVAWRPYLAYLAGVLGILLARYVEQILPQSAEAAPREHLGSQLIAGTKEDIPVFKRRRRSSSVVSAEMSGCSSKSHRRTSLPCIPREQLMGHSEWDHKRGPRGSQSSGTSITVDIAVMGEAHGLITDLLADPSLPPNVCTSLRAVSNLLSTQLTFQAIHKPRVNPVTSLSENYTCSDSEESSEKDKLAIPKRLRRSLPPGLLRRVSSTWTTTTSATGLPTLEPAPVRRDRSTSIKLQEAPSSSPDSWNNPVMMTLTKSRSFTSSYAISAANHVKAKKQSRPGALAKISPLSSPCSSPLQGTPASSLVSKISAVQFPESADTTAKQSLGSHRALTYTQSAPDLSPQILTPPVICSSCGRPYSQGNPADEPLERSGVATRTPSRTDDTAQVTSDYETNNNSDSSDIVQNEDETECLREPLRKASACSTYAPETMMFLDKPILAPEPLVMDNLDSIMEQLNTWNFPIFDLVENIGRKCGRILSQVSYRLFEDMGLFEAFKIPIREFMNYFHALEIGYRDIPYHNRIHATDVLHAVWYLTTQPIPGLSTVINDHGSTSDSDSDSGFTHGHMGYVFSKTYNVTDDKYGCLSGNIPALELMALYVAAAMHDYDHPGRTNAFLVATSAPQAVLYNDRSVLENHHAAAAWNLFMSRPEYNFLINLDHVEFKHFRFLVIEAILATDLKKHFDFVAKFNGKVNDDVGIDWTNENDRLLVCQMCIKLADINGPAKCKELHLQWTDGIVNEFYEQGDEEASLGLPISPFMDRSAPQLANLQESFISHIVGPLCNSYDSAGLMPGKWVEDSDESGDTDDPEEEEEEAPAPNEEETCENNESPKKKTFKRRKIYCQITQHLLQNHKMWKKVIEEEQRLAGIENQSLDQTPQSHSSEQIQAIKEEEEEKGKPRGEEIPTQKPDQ

[7] = molecular target: T1, Proteinase-activated receptor 1 (Homo sapiens); details: 3 uM; remark: listed apart in the source
[8] = molecular target: T1, Proteinase-activated receptor 1 (Homo sapiens); details: Plasma, 3 uM; remark: listed apart in the source
[9] = molecular target: T1, Proteinase-activated receptor 1 (Homo sapiens); details: Plasma, 3 uM; remark: listed apart in the source
[10] = molecular target: T1, Proteinase-activated receptor 1 (Homo sapiens); test: Inhibition of SFLLRN-NH2-stimulated PAR1-mediated platelet activation in […] assessed as surface expression of P-selectin at 10 uM after 20 mins by flow cytometry; format: cell-based
[11] = molecular target: T1, Proteinase-activated receptor 1 (Homo sapiens); details: 3 uM; remark: listed apart in the source
[12] = molecular target: T2, Proteinase-activated receptor 1 (Homo sapiens, UniProt P25116); test: Inhibition of SFLLRN-NH2-stimulated PAR1-mediated platelet activation in […] assessed as surface expression of P-selectin after 20 mins by flow cytometry; parameters: species or system Plasma
T2 sequence (P25116 whole entry): T1 sequence (whole entry)

[13] = molecular target: T1, Proteinase-activated receptor 1 (Homo sapiens); details: Plasma, 3 uM; remark: listed apart in the source
[14] = molecular target: T1, Proteinase-activated receptor 1 (Homo sapiens); details: 3 uM; remark: listed apart in the source
Plasma [15] = test: Plasma protein binding in human; format: ADME, cell-free
[16] = Solubility of the compound in phosphate buffered saline; format: physicochemical; details: buffer

- inhibition [1]: Active
- Stability (Plasma [2]): 2%
- inhibition [3]: inactive
- inhibition [4]: inactive
- Stability (Plasma [5]): 80%
- inhibition [6]: inactive
- inhibition [7]: inactive
- inhibition [8]: inactive
- inhibition [9]: inactive
- inhibition [10]: > 99%
- inhibition [11]: inactive
- IC50 [12]: 260 nM
- inhibition [13]: inactive
- inhibition [14]: Active
- PPB (Plasma [15]): 97%
- solubility [16]: 40 µM (≈ 14.4 µg/mL)
SMILES: CCCC(=O)Nc1cccc(NC(=O)c2ccccc2Br)c1
